Each structure is given as a SMILES string.

The text below walks through data of ChEMBL document CHEMBL1137390, “Structure-based design of potent small-molecule inhibitors of anti-apoptotic Bcl-2 proteins” (J Med Chem, 2006).

Assay [1] addresses T1, Apoptosis regulator Bcl-2 (Homo sapiens, UniProt P10415). The experiment in a line: Displacement of FAM-Bid from human Bcl2 by FP assay. The gist of the method:
(§1)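 Competitive fluorescence-polarization binding assay against the recombinant anti-apoptotic protein. Values are reported as Ki ± SD from three to seven independent experiments per compound.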

Assay [2] deals with T1, Apoptosis regulator Bcl-2. The experiment in a line: Binding affinity to human Bcl2 by ELISA. A general note: In an ELISA, binding on a coated surface is turned into a signal by an enzyme label.
Assay [3] relates to PC-3. The assay is described as follows: Induction of apoptosis in human PC3 cell at 20 uM by TUNEL assay. Type of assay: functional. A digest of the protocol: (§2)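 PC-3 prostate cancer cells were exposed to compound for 4 days, with an untreated control included. Apoptosis was scored by TUNEL using flow cytometry: the BrdU-FITC-positive fraction (M1 marker) is given as the percentage of apoptotic cells.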

The target of another assay is Bcl-2-like protein 1 (Homo sapiens, UniProt Q07817). The assay is described as follows: Displacement of FAM-Bak from human Bcl-xL by FP assay. The gist of the method:
as §1

Assay [4] has as its target Induced myeloid leukemia cell differentiation protein Mcl-1 (Homo sapiens, UniProt Q07820). The experiment in a line: Displacement of FAM-Bid from human Mcl1 by FP assay.
Assay [5] concerns PC-3. The assay is described as follows: Induction of apoptosis in human PC3 cell at 1.25 uM by TUNEL assay. Type of assay: functional. The gist of the method:
as §2

Assay [6] relates to PC-3. The assay is described as follows: Induction of apoptosis in human PC3 cell at 5 uM by TUNEL assay. The class given is functional. The gist of the method: as §2

Bcl-2-like protein 1, sequence (Q07817 whole entry): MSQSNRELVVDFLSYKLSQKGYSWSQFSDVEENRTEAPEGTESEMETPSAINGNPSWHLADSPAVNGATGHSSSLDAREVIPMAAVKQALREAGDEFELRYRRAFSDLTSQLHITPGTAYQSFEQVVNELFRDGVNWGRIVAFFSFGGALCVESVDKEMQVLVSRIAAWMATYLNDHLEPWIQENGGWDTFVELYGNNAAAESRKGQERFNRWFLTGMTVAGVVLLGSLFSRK
Induced myeloid leukemia cell differentiation protein Mcl-1, sequence (Q07820 whole entry): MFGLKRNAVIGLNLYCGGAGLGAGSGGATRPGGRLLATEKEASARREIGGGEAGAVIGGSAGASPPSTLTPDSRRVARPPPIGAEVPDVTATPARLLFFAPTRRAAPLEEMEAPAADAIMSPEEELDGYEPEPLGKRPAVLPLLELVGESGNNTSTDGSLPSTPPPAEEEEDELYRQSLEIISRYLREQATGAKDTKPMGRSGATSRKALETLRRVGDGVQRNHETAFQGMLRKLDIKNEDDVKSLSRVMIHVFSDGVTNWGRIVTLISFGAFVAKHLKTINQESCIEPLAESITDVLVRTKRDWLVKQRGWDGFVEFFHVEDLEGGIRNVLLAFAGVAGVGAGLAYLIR
T1 sequence (P10415 whole entry): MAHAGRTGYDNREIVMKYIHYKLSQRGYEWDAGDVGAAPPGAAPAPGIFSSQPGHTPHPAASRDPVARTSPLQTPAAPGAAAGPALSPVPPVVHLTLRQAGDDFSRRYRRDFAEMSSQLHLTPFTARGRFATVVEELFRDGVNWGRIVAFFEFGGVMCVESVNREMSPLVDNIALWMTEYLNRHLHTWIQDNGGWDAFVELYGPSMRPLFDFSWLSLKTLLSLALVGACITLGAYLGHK

What is called Ki is the equilibrium dissociation constant of an inhibitor or competing ligand from its target. One may read the IC50 as the midpoint of a concentration-inhibition curve. As to `CC(C)c1cc(C(=O)Nc2ccccc2)c(O)c(O)c1O`, the affinity in assay [1], expressed as Ki, was 24100 nM. For the same molecule, the IC50 in assay [2] is 53100 nM.

Take `O=C(Nc1ccccc1)c1cc(Cc2ccccc2)c(O)c(O)c1O`: the affinity in assay [1], expressed as Ki, was 8300 nM. This molecule displayed an IC50 in assay [2] of 7200 nM.

As for `COc1c(Cc2ccccc2C(C)C)cc(C(=O)Nc2ccc(S(=O)(=O)c3ccccc3C(C)(C)C)cc2)c(OC)c1OC`, the affinity in assay [1] corresponds to a Ki of 25000 nM. In addition, the Activity in the assay on PC-3 [3] is 1.2%.

The molecule `O=C(Nc1ccc(S(=O)(=O)c2ccccc2)cc1)c1cc(Cc2ccccc2)c(O)c(O)c1O` yielded an inhibition constant Ki in assay [1] of 930 nM. This molecule also registered a half-maximal inhibitory concentration (IC50) in assay [2] of 1600 nM.

Regarding `CC(C)c1ccccc1Cc1cc(C(=O)Nc2ccc(S(=O)(=O)c3ccccc3C(C)(C)C)cc2)c(O)c(O)c1O`, the figures for the Ki (in assay [1]; at Bcl-2-like protein 1; in assay [4]) were 290 nM, 1110 nM and 260 nM, respectively. Moreover, the IC50 was 700 nM in assay [2], 6580 nM on Bcl-2-like protein 1 and 1030 nM in assay [4]. Moreover, the Activity in the assay on PC-3 [5] worked out at 11.2%; in the assay with PC-3 [6], 89.5%.

In assay [4], `CC[C@H](C)[C@H](NC(=O)[C@H](CC(N)=O)NC(=O)[C@H](CCCN=C(N)N)NC(=O)[C@@H](NC(=O)[C@@H](NC(=O)[C@H](CC(=O)O)NC(=O)[C@H](CCC(=O)O)NC(=O)[C@@H](N)CCC(N)=O)[C@@H](C)CC)[C@@H](C)CC)C(=O)N[C@@H](C)C(=O)N[C@@H](CCCN=C(N)N)C(=O)N[C@@H](Cc1c[nH]cn1)C(=O)N[C@@H](CC(C)C)C(=O)N[C@@H](C)C(=O)N[C@@H](CCC(N)=O)C(=O)N[C@H](C(=O)NCC(=O)N[C@@H](CC(=O)O)C(=O)N[C@@H](CO)C(=O)N[C@@H](CCSC)C(=O)N[C@@H](CC(=O)O)C(=O)N[C@@H](CCCN=C(N)N)C(=O)O)C(C)C` returned an IC50 of 52 nM and a Ki of 12 nM.

For `Cc1cc2c(C(C)C)c(O)c(O)c(C=O)c2c(O)c1-c1c(C)cc2c(C(C)C)c(O)c(O)c(C=O)c2c1O` [GOSSYPOL], the values for the inhibition constant (Ki) (at Bcl-2-like protein 1; in assay [4]) were 480 nM and 180 nM, respectively.
